The record followed here is ChEMBL document CHEMBL3124750 (Bioorg Med Chem Lett, 2014).

The test system of data set [1] is Striatum. Nature of the data set: Ratio of drug level from ipsilateral to contralateral in Wistar rat administered as iv measured after 60 mins of postinjection by MicroPET imaging analysis. The format is ADME, organism-based. Particulars: in vivo, 1 h. An outline of the steps:
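Anesthetized Wistar rats lesioned by AMPA injection into the right striatum 7 days earlier received the [18F] tracer i.v. for microPET. The ratio is bound tracer in the lesion divided by bound tracer in the contralateral side at 60 min post-injection.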

The test system of data set [2] is Striatum. Description: Drug uptake in iv dosed AMPA lesioned Wistar rat brain contralateral side of striatum measured after 60 mins by MicroPET imaging analysis. The format is ADME, organism-based. Particulars: in vivo, 1 h. In a few lines:
(§1)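 MicroPET on anesthetized Wistar rats 7 days after AMPA injection into the right striatum. The [18F]-labelled tracer was given i.v.; uptake is expressed as percent injected dose per mL (% ID/mL) in the lesioned striatum or the contralateral area at 60 min.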

Data set [3] relates to Striatum. Nature of the data set: Drug uptake in iv dosed AMPA lesioned Wistar rat brain striatum measured after 60 mins by MicroPET imaging analysis. Particulars: in vivo, 1 h. The format is ADME, organism-based. In a few lines:
as §1

Data set [4] concerns Liver microsome. Description: Drug metabolism in rat liver microsomes assessed as retention time of deethylated M1 metabolite formation after 30 mins by LC-MS/MS analysis. The format is ADME. As to conditions: 0.5 h. In a few lines: (§2)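 Rat liver microsomes, 30 min incubation; metabolites detected by LC-MS and MS-MS. Chromatography: C18 column (2.1 x 150 mm, 5 µm), water/acetonitrile each with 0.05% formic acid, gradient 60:40 to 20:80 over 20 min, 200 µL/min; UV detection at 275 nm; retention times recorded.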
(Microsomes from liver hold many membrane-bound enzymes, among them those of drug oxidation.)

A short description of data set [5]: Octanol-buffer partition coefficient, log D of the compound at pH 7.4 by HPLC method. The format is physicochemical. In a few lines:
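The HPLC retention time was converted to logD7.4 by calibration against known logD values of similar compounds. C18 column (4.6 x 20 mm, 3.5 µm); A: 5 mM MOPS/(CH3)4NOH pH 7.4; B: 5% MOPS/(CH3)4NOH (100 mM, pH 7.4) in 95% acetonitrile; gradient 98:2 to 0:100; 1.2 mL/min; 25 °C; detection at 254 nm.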

Data set [6] deals with Translocator protein (Rattus norvegicus, UniProt P16257). Description: Displacement of [3H]PK11195 from TSPO in rat heart membrane homogenates. The format is cell membranes. For orientation: In a radioligand displacement assay an active substance lowers the binding of a labelled ligand.
The nature of data set [7]: Displacement of [3H]flunitrazepam from CBR in rat cerebral cortex membrane homogenates. The format is cell membranes. An outline of the steps: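 Central benzodiazepine receptor counter-screen: competition against [3H]flunitrazepam (Kd = 2.1 nM, used at 0.4 nM) on rat cerebral cortex membrane homogenates; Ki values derived.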
Data set [8] concerns Liver microsome. Nature of the data set: Drug metabolism in rat liver microsomes assessed as retention time of hydroxylated M2 metabolite formation after 30 mins by LC-MS/MS analysis. The format is ADME. As to conditions: 0.5 h. In a few lines: as §2
Data set [9] concerns Liver microsome. Description: Drug metabolism in rat liver microsomes assessed as retention time of compound after 30 mins by LC-MS/MS analysis. The format is ADME. Particulars: 0.5 h. In a few lines: as §2
Data set [10] relates to Liver microsome. Description: Drug metabolism in rat liver microsomes assessed as retention time of hydroxylated M3 metabolite formation after 30 mins by LC-MS/MS analysis. As to conditions: 0.5 h. The format is ADME. An outline of the steps:
as §2

Data set [11] has as its system Liver microsome. Description: Drug metabolism in rat liver microsomes assessed as retention time of dihydroxylated M4 metabolite formation after 30 mins by LC-MS/MS analysis. The format is ADME. Particulars: 0.5 h. In a few lines:
as §2

SMILES strings stand for the structures. Some results are limits rather than exact numbers.

Chain of Translocator protein (P16257 whole entry, looked up): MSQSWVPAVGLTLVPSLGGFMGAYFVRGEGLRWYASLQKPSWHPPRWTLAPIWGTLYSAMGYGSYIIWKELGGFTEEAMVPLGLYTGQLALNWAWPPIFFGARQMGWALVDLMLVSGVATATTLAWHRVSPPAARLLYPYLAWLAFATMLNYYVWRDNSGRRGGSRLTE

On to `CCC(C)N([11CH3])C(=O)c1cc2ccccc2c(-c2ccccc2Cl)n1` (stereo not drawn), for which the Ratio in data set [1] turned out to be 1.65.

Take `CCN(CC)C(=O)Cc1c(-c2ccc(C#CCCC[18F])cc2)nn2c(C)cc(C)nc12`: the Ratio in [1] came out at 4.62. Also, the figures for the Drug uptake in data set [2] and in data set [3] were 0.05 %ID/ml and 0.24 %ID/ml, respectively.

By logD is commonly meant lipophilicity at a set pH, counting ionised and neutral species. Read a high logD as a more lipophilic compound. A word on the Ki: it is the dissociation constant of the complex between target and ligand, obtained from inhibition or displacement. With `CCN(CC)C(=O)Cc1c(-c2ccc(C#CCF)cc2)nn2c(C)cc(C)nc12`, the Retention_time in [4] is recorded as 11.41 min; in data set [8] it was 11 min; in data set [9], 15.66 min. The logD in data set [5] turned out to be 3.61. Also, the figures for the Ki in [6] and in [7] were 0.54 nM and > 1000 nM, respectively.

Consider `CCN(CC)C(=O)Cc1c(-c2ccc(C#CCCF)cc2)nn2c(C)cc(C)nc12`, for which the Retention_time turned out to be 10.01 min in data set [10]; 11.68 min in data set [4]; 5.89 min in [11]; 11.19 min in [8]; 15.81 min in data set [9]. Moreover, the logD in [5] came to 3.67. Further, the Ki in data set [6] is 0.74 nM; in data set [7] it was > 1000 nM.

For the compound `CCN(CC)C(=O)Cc1c(-c2ccc(C#CCCCF)cc2)nn2c(C)cc(C)nc12`, the Retention_time is listed as 8.92 min in [10]; 12.08 min in data set [4]; 3.43 min in [11]; 11.37 min in data set [8]; 17.05 min in data set [9]. For the same compound, the logD in [5] is 4.06. The inhibition constant Ki is 0.35 nM in [6] and > 1000 nM in data set [7].

Take `CCN(CC)C(=O)Cc1c(-c2ccc(C#CCCCCF)cc2)nn2c(C)cc(C)nc12`: the Retention_time in [10] is recorded as 10.01 min; in data set [4], 11.68 min; in data set [11] it was 5.89 min; in [8], 11.19 min; in [9] it was 15.81 min. The compound also had a logD in data set [5] of 4.35. In addition, the values for the Ki in [6] and in data set [7] were 0.79 nM and > 1000 nM, respectively.

Take `CCN(CC)C(=O)Cc1c(-c2ccc(OCC[18F])cc2)nn2c(C)cc(C)nc12` [DPA-714 F-18]: the Drug uptake stood at 0.08 %ID/ml in [2] and 0.3 %ID/ml in [3].

With `CCN(CC)C(=O)Cc1c(-c2ccc(OCCF)cc2)nn2c(C)cc(C)nc12` [DPA-714], the logD in data set [5] amounted to 2.89. For the same compound, the Ki in data set [7] is > 1000 nM.
